# Source: PubChem BioAssay
# DENV2 CPE rescue – protects cells from dengue virus 2 cytopathic effect; 1.7% of 350,000 active; CPE inhibition, % at 9.99 µM; DENV2-infected cells, cytopathic effect rescue, plate reader; AID 651640; in the data active = CPE inhibition above about 20%, passing the limit was not always enough; inconclusive = no clear call, values can overlap the other calls; tested in BHK-21 cells;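 note: 0% = median of neutral control wells and 100% = median of positive control wells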
# E-selectin induc – induces E-selectin expression in human endothelial cells | P16581 | HUVEC E-selectin immunofluorescence imaging; normalized: neutral wells 0, TNF-alpha wells 100 | activation, % at 7.58 µM | 0.37% of 260,000 active | AID 686992;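 active = mean E-selectin-positive cell signal at least 10% of the positive control, reached in at least 60% of replicates, without over 20% cell loss; inconclusive = no rule given, readout overlaps actives, possibly toxicity-flagged; inactive = the rest, including those meeting only one limit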
#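 Material: HUVEC primary endothelial cells; Amount: 3,000 cells per well; Dosing: single concentration; Medium: EGM-2 growth medium on 0.1% gelatin-coated wells; Read-out basis: percent E-selectin-positive cells; Signal: immunofluorescence imaging; Control set: TNF-alpha, DMSO.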
# XiGFP reactiv – reactivates the inactive X chromosome in mouse fibroblasts. activation, % at 7.58 µM. XiGFP mouse fibroblasts, % GFP-positive cells imaging, 3 d; cells co-treated with 5-aza-dC sensitizer; scaled so ellipticine positive control = 100%. 0.055% of 360,000 active. AID 743238;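 active = mean normalized replicate activation at least 10% and every replicate at or above 10%; inconclusive = only one of the two criteria met; inactive = mean below 10% and not all replicates reach 10%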;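 note: 0% = median of on-plate neutral control wells and 100% = ellipticine 6 µM median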
#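 Material: XiGFP fibroblasts, SV40-immortalized; Buffer or medium: DMEM containing 5-aza-dC; Compound dosing: single point; Times: 3 days compound exposure.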
# S100A4 MyoIIA – S100A4-myosin IIA interaction inhibition | inhibition, % at 10.7 µM | S100A4/TAMRA-MyoIIA peptide fluorescence polarization | 0.14% of 360,000 active | P26447;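 active = mean inhibition of at least 70% across replicates, with every replicate also reaching that level; inconclusive = mean inhibition reaches 70% but some replicates fall short; inactive = mean inhibition below 70%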
# Target sequence (P26447 whole entry, looked up): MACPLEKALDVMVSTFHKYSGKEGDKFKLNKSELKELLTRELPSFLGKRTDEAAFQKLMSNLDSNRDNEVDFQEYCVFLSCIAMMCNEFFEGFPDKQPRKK
#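 Assay system: human S100A4 monomer with TAMRA-labelled myosin IIA peptide / Buffer or medium: Calcium-containing HEPES buffer, pH 7.2 / Reagent: TAMRA-labelled myosin IIA heavy-chain peptide probe, 5 nM / Compound: one dose per compound / Timing: polarization read 5 min after assay mix addition, stable 5–60 min / Benchmarks: neutral control DMSO, positive control TFP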
# Numbers without * were called inactive; ? = inconclusive; . = no result given. Shown are actives, neighbours in structure and some others; about 2% of the full set was active somewhere.
SMILES,DENV2 CPE rescue,E-selectin induc,XiGFP reactiv,S100A4 MyoIIA
O=C(Nc1nc(-c2ccc([N+](=O)[O-])cc2)cs1)C1=COCCO1,42*,0,0,3
COc1ccc(C(=O)COC(=O)C2CCN(c3ccc(C(F)(F)F)cn3)CC2)c(OC)c1,11,0,0,-1
C[C@@H]1CN([C@@H](C)CO)C(=O)Cc2cc(NC(=O)Nc3cccc4ccccc34)ccc2O[C@H]1CN(C)Cc1ccccc1,20*,0,0,-9
O=C(O)C[C@@H]1C[C@@H]2c3cc(NC(=O)C4CCOCC4)ccc3O[C@@H]2[C@H](CO)O1,28*,0,0,1
COc1ccccc1CN(C)C(=O)c1cccc(S(=O)(=O)N2CCCc3ccccc32)c1,81*,.,0,-5
Cc1ccc(S(=O)(=O)Nc2ccc3c(c2)C(=O)N([C@@H](C)CO)C[C@@H](C)[C@@H](CN(C)S(=O)(=O)c2cn(C)cn2)OCCCC[C@@H](C)O3)cc1,5,0,0,133*
CCCC#Cc1ccc2c(c1)O[C@H](CN(C)C(=O)C1CCC1)[C@H](C)CN([C@H](C)CO)S2(=O)=O,36*,0,0,4
CNC[C@H]1Oc2ccc(NS(=O)(=O)c3ccc(Cl)cc3)cc2CC(=O)N([C@@H](C)CO)C[C@@H]1C,27*,0,-1,-5
CCOC(=O)N1CCN(c2c(N3CCOCC3)c(=O)c2=O)CC1,0,204*,0,0
O=C(CN1CCOCC1)NCc1ccccc1Cl,?,0,0,-8
CCCN1C[C@H](C)[C@@H](OC)CN(C)C(=O)c2cc(NC(=O)c3ccccc3)ccc2OC[C@H]1C,-5,0,0,-22
O=C(Nc1ccc2c(c1)[C@@H]1C[C@H](CC(=O)N3CCCCC3)O[C@@H](CO)[C@@H]1O2)NC1CCCCC1,32*,0,0,16
COc1ccc(-c2ccccc2[C@H]2[C@@H](CO)N(C(=O)NC3CCCC3)[C@H]2C#N)cc1,9,0,0,1
Cc1ccc(CNC(=O)CSc2ccc(-c3cccs3)nn2)cc1,20*,.,0,2
O=C(Cc1ccc(S(=O)(=O)N2CCOCC2)s1)Nc1cc(C(F)(F)F)cc(C(F)(F)F)c1,15,0,0,-10
CN(C)C(=O)C[C@H]1CC[C@H]2[C@@H](COC[C@@H](O)CN2Cc2ccc(C(F)(F)F)cc2)O1,-1,0,0,.
O=C(O)CN1C(c2ccccc2O)Nc2ccc(Br)cc2C1c1ccccc1 (stereo not drawn),-3,.,0,-1
O=C(N[C@@H]1CC[C@H](CCNS(=O)(=O)c2ccc(F)cc2)O[C@H]1CO)c1cccnc1,0,2,1,-8
O=C(Nc1nnc([C@H]2C[C@H](O)[C@@H](CO)O2)s1)c1ccccc1F,29*,0,0,4
CN(C)CCSc1nc(-c2ccccc2)nc2c1CCC2,-3,.,1,-5
COc1cc(S(=O)(=O)Nc2ccncc2)ccc1F,1,.,0,3
O=C(N/N=C\c1c(O)ccc2ccccc12)c1ccc(S(=O)(=O)N2CCCCC2)cc1,.,.,48*,.
CN1[C@@H]2c3ccc(/C=C/c4ccccc4)c(=O)n3C[C@H]1[C@H](CO)[C@H]2C(=O)NC1Cc2ccccc2C1,1,0,0,-1
CC(=O)NS(=O)(=O)c1ccc(NC(=O)C(C)NS(=O)(=O)/C=C/c2ccccc2)cc1 (stereo not drawn),-9,.,0,-3
CC(=O)NC[C@@H]1[C@@H](c2ccc(-c3cccnc3)cc2)[C@H](CO)N1C(=O)C1CCC1,31*,0,0,.
SMILES,DENV2 CPE rescue,E-selectin induc,XiGFP reactiv,S100A4 MyoIIA
COc1ccc(NC(=O)N(C)C[C@H]2Oc3ccc(NC(=O)Cn4cnnn4)cc3CC(=O)N([C@@H](C)CO)C[C@@H]2C)cc1,56*,.,0,2
Cc1ccc(S(=O)(=O)N2[C@@H]3CNC[C@H]2C3c2ccc(-c3ccc(C#N)cc3)cc2)cc1 (stereo partly drawn),29*,0,0,-1
C[C@@H]1CN([C@@H](C)CO)C(=O)c2cc(NC(=O)CCCCCC(=O)Nc3ccccc3N)ccc2O[C@@H]1CN(C)C(=O)Nc1ccccc1,2,0,0,3
O=c1[nH]cnc2c1c(-c1ccccc1)cn2-c1cccc(Cl)c1,-4,.,0,-5
COc1ccc(N2CCN(c3cc(C(=O)NC4CCCCC4)ncn3)CC2)cc1OC,22*,0,0,-2
N/C(=N\c1nc(CSc2nc3ccccc3s2)cc(=O)[nH]1)Nc1ccc(F)cc1,16,.,35*,2
CCCC#Cc1ccc([C@H]2[C@@H](CO)N3CCCCN(Cc4cccnc4)C[C@@H]23)cc1,33*,0,0,-3
Cc1noc(C)c1NC(=O)Nc1cccc2c1O[C@H](CN(C)S(=O)(=O)c1cn(C)cn1)[C@@H](C)CN([C@H](C)CO)C2=O,13,0,0,4
O=C(Nc1ccc(Cl)c(Cl)c1)N[C@@H]1CC[C@H](CCn2cc(C3CCCC3)nn2)O[C@@H]1CO,28*,0,0,2
FC(F)(F)COc1ccc(-c2nnc(SCc3c(Cl)cccc3Cl)o2)cn1,-4,0,0,-8
Cc1cccc(NC(=S)NCC23C=CC(O2)C2C(=O)N(c4ccc(Cl)cc4)C(=O)C23)c1 (stereo not drawn),.,1,0,.
O=S(=O)(Cc1ccccc1)N1CCCCN2[C@H](CO)[C@@H](c3ccc(-c4ccc(F)cc4)cc3)[C@H]2C1,41*,0,0,3
C[C@@H]1CCCCO[C@H](CN(C)C(=O)Nc2ccc(C(F)(F)F)cc2)[C@@H](C)CN([C@H](C)CO)C(=O)c2cc(NS(=O)(=O)c3ccc(F)cc3)ccc2O1,21*,.,0,-4
Nc1nc(N)c2cc(S(=O)(=O)c3ccc4ccccc4c3)ccc2n1,-2,0,0,-4
CN(CC(=O)Nc1ccc(Cl)c(C(F)(F)F)c1)C(=O)C1CC(=O)N(CCc2ccccc2)C1 (stereo not drawn),-1,0,0,-5
COc1ccc(C)cc1S(=O)(=O)Nc1ccc2c(c1)OCO2,0,-1,0,-5
CCOc1ccc(N(CC(=O)NC2CCCC(C)C2C)S(=O)(=O)c2c(C)noc2C)cc1 (stereo not drawn),26*,.,0,3
CNC(=O)C[C@@H]1CC[C@@H]2[C@H](COC[C@@H](O)CN2Cc2ccncc2)O1,25*,0,0,0
Cc1ccc(/C=C2\SC(=S)N(CCCC(=O)Nc3cccc(C(=O)O)c3)C2=O)cc1,85*,0,0,1
CCCCn1c(N)c(N(CCC(C)C)C(=O)c2ccc(C)o2)c(=O)[nH]c1=O,-5,6,0,1
CCC(=O)Nc1ccc2c(c1)C(=O)N(C)C[C@@H](OC)[C@@H](C)CN(C(C)=O)[C@@H](C)CO2,32*,0,0,13
